Rows were chosen to be rich in hits. Some 5.7% of all compounds tested hit in one or more screens of this group.
Beta apoptosis = inhibitors of cytokine-induced beta cell apoptosis, primary screen, luminescence | INS-1E cytokine-induced death, ATP luminescence, 48 h; percent of positive-control rescue, neutral wells zero | protection from apoptosis, % (concentration not given with the values) | 300,000 compounds, 0.8% hits | AID 435005, 2010;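 active means Every replicate reaches about 75%, or at least half do and their mean reaches it too, limit read from the data; inconclusive means At least half of replicates reach the limit but their mean does not; inactive means Under half of replicates reach the limit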;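 further: higher means more ATP so stronger rescue from cytokine killing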
Mdm2-MdmX inh = inhibitors of human Mdm2-MdmX association, primary screen, cell-based, luminescence, split luciferase, SaOS-2, uHTS | Protein Mdm4 (Homo sapiens) + E3 ubiquitin-protein ligase Mdm2 (Homo sapiens), … | SaOS-2 split-luciferase Mdm2/MdmX complementation | inhibition, % at 8 µM | 330,000 compounds, 3% hits | AID 485346, 2010;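 active means inhibition of at least 50% at 8 µM in the primary screen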
SKKanGAS inh = S. pyogenes SKKanGAS growth inhibitors in kanamycin, primary screen, streptokinase expression inhibitor project, SKKanGAS strain, BacTiter-Glo luminescence; 6 h; inhibition, % at 7.5 µM; 300,000 compounds, 1.3% hits; AID 1662, 2009;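 active means mean replicate score, as percent of positive control median, at least 50; inconclusive means mean below 50 but one replicate at or above 50; inactive means mean and every replicate below 50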;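 further: strain carries kanamycin resistance gene driven by streptokinase promoter and grows in 40 µg/ml kanamycin; loss of luminescence reflects streptokinase promoter inhibition or plain growth inhibition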
Calb FLC = C. albicans growth inhibition with fluconazole, primary screen, CaCi-2 strain, Alamar Blue fluorescence; 300,000 compounds, 0.57% hits; growth inhibition, % (no concentration beside the values); C. albicans CaCi-2 (fluconazole-resistant clinical isolate) + fluconazole, 48 h;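 active means growth inhibition above about 58% in most replicates, limit read from the data, passing the limit was not always enough; inconclusive means exactly half the replicates above a set limit; inactive means most replicates below a set limit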;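 further: all wells also contain fluconazole at 8 µg/ml as a sub-toxic cotreatment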
CSC inhib = cancer stem cell viability inhibitors, primary screen, luminescence; 300,000 compounds, 1.1% hits; cancer stem cell-like cells viability; inhibition, % at 7.5 µM; AID 2717, 2010; in the data active means inhibition above about 75%; inconclusive means no clear call, values can overlap the other calls; tested in HMLE shEcad cells
T cruzi inh = inhibitors of intracellular T. cruzi growth, primary screen, luminescence, NIH3T3 host cells; inhibition, % (test concentration not listed); T. cruzi beta-gal in NIH3T3, 90 h; 300,000 compounds, 1.4% hits;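 active means mean inhibition across valid replicates above about 55%, limit read from the data; inconclusive means mean below that limit but half or more replicates reach it; inactive means mean below it, under half of replicates reach it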;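 further: signal also drops with host cell toxicity which is not excluded here; higher percent means less beta-gal luminescence so fewer parasites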
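Incubation – ≥90 h infection period, 3 h prior cell attachment · System – NIH/3T3 fibroblasts plus reporter T. cruzi · Doses – compound pinned at 50 nL/well, DMSO · Read-out basis – percent inhibition of parasite-derived β-gal signal · Signal – luminescent β-galactosidase signal after 60 min lysis · Also added – 5000 T. cruzi trypomastigotes/well · Medium – Low-serum DMEM with 2% FBS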
Mdm2-MdmX conf = Mdm2-MdmX complex disruptors, retested hits, confirmation, luminescence, single concentration. Mdm2-MdmX binding, luminescent assay. shares compounds with Mdm2-MdmX inh. 10,000 compounds, 55% hits. inhibition, % at 8 µM; in the data active means inhibition above about 40%
FLuc counter = full-length luciferase signal inhibition, confirmation, counter-screen for Mdm2/MdmX interaction inhibitor project, cell-based, single concentration, SaOS-2; shares compounds with Mdm2-MdmX inh; SaOS-2 full-length luciferase counterscreen, luminescence; inhibition, % at 8 µM; 6,200 compounds, 77% hits;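 active means mean inhibition at 8 µM reaching about 37%, which flags the compound as non-specific, limit read from the data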;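 further: p53-null SaOS-2 cells with luciferase driven by a doxycycline-inducible promoter; compound on cells about two nights before reading with doxycycline added after day one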
Hits are given with their value; – = inactive; ? = inconclusive; · = no result shown.

SMILES	Beta apoptosis	Mdm2-MdmX inh	SKKanGAS inh	Calb FLC	CSC inhib	T cruzi inh	Mdm2-MdmX conf	FLuc counter
Cc1cc(N/N=C/c2ccc(F)cc2)nc(NCc2ccccc2)n1	·	–	–	–	–	–	·	·
COc1cc(C(=O)O/N=C(\N)Cc2ccc([N+](=O)[O-])cc2)cc(OC)c1OC	–	85.1	–	–	–	–	69.5	70.5
COC(=O)[C@H]1[C@H]2C[C@H]3c4[nH]c5ccccc5c4CCN3C[C@H]2CC[C@@H]1O	–	–	–	–	–	–	·	·
COc1ccc(-c2sc(Nc3ccc(F)c(F)c3F)nc2CCC(=O)NN)cc1	–	–	–	–	–	–	·	·
COc1ccc([C@H]2CC(=O)C=C(c3ccc(F)cc3OCc3ccccc3)C2)cc1	–	–	·	·	–	·	·	·
O=C(Nc1cccc(-c2cnc3ccccc3n2)c1)c1ccccc1	–	57	–	–	–	–	–	·
CCN(CC)S(=O)(=O)c1cccc(C(=O)OCC(=O)NCCN2C(=O)CSC2=O)c1	–	–	·	·	·	·	·	·
O=[N+]([O-])c1cc(NCCO)c(N2CCCCCC2)c2nonc12	–	–	–	–	–	–	·	·
COc1ccc(Nc2nnc(SCC(=O)NC(=O)Nc3ccc4c(c3)OCCO4)s2)cc1	–	62.4	–	–	–	–	–	·
C=CCc1cc(Cl)ccc1OC(=O)Nc1cccc(Cl)c1	–	–	–	–	–	–	·	·
CCNC(=O)CN(c1ccc(F)cc1)S(=O)(=O)c1ccc2c(c1)OCCO2	·	–	–	–	–	–	·	·
CCCCNC1C(CC)C(CCC)C(C#N)(C#N)C1(C#N)C#N (stereo not given)	–	61	–	–	–	–	–	56
CCOc1ccc(/C=N/NC(=O)c2c(-c3ccccc3)noc2C)cc1	–	–	–	–	–	–	·	·
O=C(N/N=C/c1ccc([N+](=O)[O-])o1)c1cc(-c2cccc(Br)c2)nc2ccccc12	–	50.4	97.7	–	–	63.0	–	·
N=c1c2c(ncn1CCCO)Oc1c(ccc3ccccc13)C2c1ccccc1 (stereo not given)	–	62.5	–	–	–	–	–	·
CN1CCN(c2ccc(Cl)cc2NC(=O)/C=C/c2ccc(F)cc2)CC1	–	52	–	–	–	–	–	·
Cc1cc(C)nc(NCCCc2ccccc2)n1	–	–	–	–	–	–	·	·
COc1cc(C(=O)Nc2nnc(C)s2)c([N+](=O)[O-])cc1OC	–	–	–	–	–	–	·	·
COc1ccc(C(=O)Oc2ccc3c(c2)OCO3)cc1OC	–	–	–	–	–	–	·	·
CCC(=O)Nc1cccc(-c2cnc3ccccc3n2)c1	–	–	–	–	–	–	·	·
Cc1nn2c(N3CCN(C)CC3)cc(C(C)(C)C)nc2c1-c1ccccc1	–	58	–	–	–	67	41	76
Cc1cccc(CSc2cccc3cccnc23)c1	–	51.1	–	–	–	70.1	66.8	37.3
NS(=O)(=O)c1ccc(CNc2nc(-c3cccnc3)nc3ccccc23)cc1	–	–	–	–	–	–	·	·
Cn1ccnc1SCC(=O)Nc1cc(F)ccc1F	–	–	–	–	–	–	·	·
CCCCCCN(C(=O)CCl)c1ccccc1	–	98	–	–	–	–	92	–
SMILES	Beta apoptosis	Mdm2-MdmX inh	SKKanGAS inh	Calb FLC	CSC inhib	T cruzi inh	Mdm2-MdmX conf	FLuc counter
O=C(c1ccc(S(=O)(=O)Cc2ccccc2Cl)c([N+](=O)[O-])c1)N1CCOCC1	–	51.1	–	–	–	–	42.0	49.0
ClC1=C(Cl)C(Cl)=C(Cl)C1=C/C=C/c1ccccc1	116.3	100.2	–	–	103.4	62.9	99.4	–
CSc1ccc2c(c1)C(N1CCN(C)CC1)Cc1ccccc1S2 (stereo not given)	–	68.9	–	–	?	–	–	·
COc1ccc(/C=C2/SC(=O)N(CCC(=O)Nc3ccccc3)C2=O)cc1OC	–	74.9	–	–	–	–	–	81.8
CCOC(=O)c1cnc(-n2nc(C)cc2C)nc1NNc1nc(-c2ccccc2)cc(-c2ccccc2)n1	118	63	105	–	128	–	72	–
COc1ccc(Nc2nc(N)c(C(=O)c3ccc(F)cc3)s2)cc1	–	51	–	–	–	–	52	81
COc1ccc(/C=C\C(=O)NCC(=O)N/N=C/c2ccc(O)cc2O)cc1	–	–	–	–	–	–	·	·
C=C(C(=O)c1ccccc1)C(C(=C)C(=O)c1ccccc1)c1ccc(OC)cc1	111	98	–	–	–	55	99	50
FC(F)(F)c1ccc(CN2C[C@@H]3C(c4ccc(C(F)(F)F)cc4)C4(c5cccnc5)CC3(C4)[C@H]2c2ccccc2)cc1 (stereo not given in full)	109	65	–	–	–	–	–	·
Cc1ccc(-n2c(C)cc(/C=c3/sc4nc5ccccc5n4c3=O)c2C)cc1	–	81.6	–	–	–	–	60.9	–
O=C(CC12CC3CC(CC(C3)C1)C2)NC1CC1	–	–	–	–	–	–	·	·
COc1ccc(C(=O)O/N=C(\N)Cc2ccc(Cl)c(Cl)c2)cc1OC	–	101	–	–	–	–	100	–
Cc1ccc(S(=O)(=O)N(c2ccc(Br)cc2)C2C=CS(=O)(=O)C2)cc1 (stereo not given)	–	–	–	–	–	·	·	·
CCOc1cc2c3c(c1)C(C)=CC(C)(C)N3C(=O)C2=O	–	68	–	–	–	–	–	85
CC(C)CC(=O)/C=C/n1c(=S)oc2ccccc21	–	·	–	–	–	–	·	·
Cc1cc(NC(=O)c2ccc(Cl)cc2Cl)no1	·	–	–	–	–	–	·	·
C#CCOCCOCCOCCNc1nc(N2CCOCC2)nc(N2CCN(C(=O)CCCCCCCCCCNC(=O)[C@@H]([C@H](C)CC)n3cc(CCCCCN)nn3)CC2)n1	–	–	·	·	–	·	·	·
COc1cc(/C=C2\SC(=S)N(CCC(=O)Nc3ccc(O)cc3)C2=O)cc(OC)c1OC	–	92.4	–	–	–	–	–	·
C=CCNC(=O)COC(=O)C1CCN(S(=O)(=O)c2ccc3c(c2)OCCO3)CC1	–	–	–	–	–	–	·	·
CCc1cc2c(=O)[nH]c(-c3ccccn3)nc2s1	–	72	55	–	·	60	–	46

Screens: PubChem, several laboratories
